{"data": "Measured values collected from several papers", "effect on": "DPPH scavenging", "note": "Compare with care: the assays were run in different laboratories."}
{"Compound": "COc1cc(C(CC(=O)c2ccc(C)cc2)NCCc2ccc(O)c(O)c2)ccc1O (stereo not shown)", "IC50": "21.1 µg/mL"}
{"Compound": "O=C(OC[C@H]1O[C@@H](OC(=O)c2cc(O)c(O)c(O)c2)[C@H](OC(=O)c2cc(O)c(O)c(O)c2)[C@@H](OC(=O)c2cc(O)c(O)c(O)c2)[C@@H]1O)c1cc(O)c(O)c(O)c1", "assay": "absorbance", "IC50": "11900 nM"}
{"Compound": "O=C(Cc1c[nH]c2ccccc12)Nc1cccc(F)c1", "IC50": "1530 nM"}
{"Compound": "COc1cc(C(CC(=O)c2ccc([N+](=O)[O-])cc2)NCCc2ccc(O)c(O)c2)ccc1O (stereo not shown)", "IC50": "14.6 µg/mL"}
{"Compound": "Cc1c(C)c2c(c(C)c1O)CCC(C)(C(=O)O)O2 (stereo not shown)", "assay": "absorbance", "IC50": "7.06 µg/mL"}
{"Compound": "COc1cc(C=Cc2cc(-c3ccccc3)nc(O)n2)ccc1O", "IC50": "24 µg/mL"}
{"Compound": "Cc1c(C)c2c(c(C)c1O)CC[C@@](C)(CCC[C@H](C)CCC[C@H](C)CCCC(C)C)O2", "assay": "absorbance", "IC50": "11.3 µg/mL"}
{"Compound": "O=C1O[C@H]([C@@H](O)CO)C(O)=C1O", "assay": "absorbance", "IC50": "141000 nM"}
{"Compound": "COc1ccc(-c2nc3cc(Cl)ccc3[nH]2)cc1OCc1ccccc1", "assay": "absorbance", "IC50": "2760 nM"}
{"Compound": "Cc1ccc(Cl)cc1NC(=O)Cc1c[nH]c2ccccc12", "IC50": "1620 nM"}
{"Compound": "Clc1ccc2[nH]c(-c3cccc(OCc4ccccc4)c3)nc2c1", "assay": "absorbance", "IC50": "1820 nM"}
{"Compound": "COC(=O)c1cc(O)c(O)c(O)c1", "assay": "absorbance", "IC50": "35000 nM"}
{"Compound": "Cc1ccc(C)c(NC(=O)Cc2c[nH]c3ccccc23)c1", "IC50": "1790 nM"}
{"Compound": "COc1ccc(-c2nc3cc([N+](=O)[O-])ccc3[nH]2)cc1OCc1ccccc1", "assay": "absorbance", "IC50": "2570 nM"}
{"Compound": "O=C1O[C@H]([C@@H](O)CO)C(O)=C1O", "IC50": "4960 nM"}
{"Compound": "COc1ccc(-c2nc3ccccc3[nH]2)cc1OCc1ccccc1", "assay": "absorbance", "IC50": "1480 nM"}
{"Compound": "Cc1ccc(NC(=O)Cc2c[nH]c3ccccc23)c(C)c1", "IC50": "2670 nM"}
{"Compound": "CCOC(=O)c1cc(O)c(O)c(O)c1", "assay": "absorbance", "IC50": "43400 nM"}
{"Compound": "O=C(Cc1c[nH]c2ccccc12)Nc1ccccc1", "IC50": "2360 nM"}
{"Compound": "Cc1cc(C(C)(C)C)c(O)c(C(C)(C)C)c1", "IC50": "25.2 µg/mL"}
{"Compound": "O=c1c(O[C@@H]2O[C@H](CO)[C@@H](O)[C@H](O)[C@H]2O)c(-c2ccc(O)c(O)c2)oc2cc(O)cc(O)c12", "assay": "absorbance", "IC50": "90500 nM"}
{"Compound": "O=C(Cc1c[nH]c2ccccc12)Nc1ccc(Br)cc1", "IC50": "1030 nM"}
